Compound activity as filed in PubChem BioAssay.
Shown are actives, neighbours in structure and some others; about 11% of the full set was active somewhere.
G6PDH counter: L. mesenteroides G6PDH inhibition counter-screen; Purified L. mesenteroides G6PDH, diaphorase/resazurin coupled fluorescence, 45 min; actives 0.12% (n = 200,000); inhibition, % at 5 µM
WT yeast gro inh: growth inhibition of WT yeast, mitochondrial fusion screen | inhibition, % at 10 µM | AID 1362 | mitochondrial fusion phenotypic screen, WT strain | actives 2.1% (n = 190,000); in the data active means inhibition above about 58%; tested in S. cerevisiae
Diaphorase act: counter-screen for diaphorase-based assays: diaphorase activators and chemical reducers | actives 0.005% (n = 190,000) | activation factor at 20 µM | Diaphorase/resazurin coupled assay, resorufin fluorescence, 16 min; active compounds read high; 1 = vehicle wells, 0 = NADH-free wells;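 active means diaphorase activity raised at least twofold by the compound at 20 µM; inactive means activation factor below 2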
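Assay system: Purified diaphorase enzyme from Clostridium kluyveri | Amount: Enzyme 0.07 U/mL final | Dosing: Compound 20 µM once, DMSO 1% | Timing: 16 min reaction at room temperature | Detection: Fluorescence, excitation 544 nm and emission 590 nm | Evaluation: Higher resorufin formation from activation or reduction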
Diaph inh CS: inhibits diaphorase or chemically oxidizes, flagging diaphorase assay artifacts | inhibition, % at 20 µM | AID 1217 | diaphorase resazurin-to-resorufin fluorescence, NADH, 16 min; bacterial (C. kluyveri) enzyme, not human | actives 0.69% (n = 190,000);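 active means primary screen inhibition at 20 µM above a set limit, cut at about 50% in these data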;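 further: plate controls were DMSO with full reaction for no effect and wells lacking NADH for full effect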
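System: Diaphorase enzyme from Clostridium kluyveri | Amount: Enzyme working solution with 0.14 U/mL diaphorase | Benchmarks: No-NADH positive control and DMSO neutral control | Signal: Fluorescence of resorufin formed from resazurin, Ex 544/Em 590 nm | Schedule: 16-min room-temperature incubation before reading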
L major viab: inhibitors of Leishmania major promastigote growth; inhibition, % at 10 µM; actives 9% (n = 200,000); AID 1063; Leishmania major promastigotes, resazurin fluorescence viability;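 further: promastigotes grown with compound for 44 hours at 28 °C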
* = called active by the depositor; x = not tested or not shown. Unless noted, no stated cut-off is given here; in the data, active means inhibition above about 50%; inactive means the rest.

SMILES | G6PDH counter | WT yeast gro inh | Diaphorase act | Diaph inh CS | L major viab
COc1ccccc1N1CCN(C(CNS(C)(=O)=O)c2cccnc2)CC1 (stereo not drawn) | 4 | -9 | 1.1 | -10 | 17
Cc1ccc(/C=N/N2CCN(Cc3ccc(Cl)cc3)CC2)o1 | 13 | 2 | 0.9 | 8 | 52*
Clc1cc(Cl)cc(C2=NCCC(c3ccccc3)O2)c1 (stereo not drawn) | 18 | 75* | 0.8 | 16 | 0
Oc1ccc(/C=N/Nc2ncc(Br)cn2)c(O)c1 | 45 | 31 | 0.7 | 35 | 99*
CCCCc1ccc(NC2=NCC(=O)N2CCc2ccccc2)cc1 | 12 | 21 | 0.7 | 30 | -4
O=C1c2cccc3c(Nc4ccccc4Cl)c([N+](=O)[O-])cc(c23)C(=O)N1CCO | 16 | 7 | 0.4 | 56* | 38
Cc1nnc(NC(=O)c2nn(CC(C)C)c(=O)c3ccccc23)s1 | 2 | 3 | 0.9 | 8 | 6
COc1ccc(OCC2c3cc(OC)c(OC)cc3CCN2C(=O)C(C)C)cc1 (stereo not drawn) | 14 | -3 | 0.8 | 15 | 30
CCOc1ccc(/C(CC)=N/NC(=O)C2(C)CC2(Br)Br)cc1 (stereo not drawn) | 7 | 10 | 0.8 | 19 | 58*
COC(=O)c1nn(-c2ccc(C)cc2)c2nnc(Cc3ccccc3)c(=O)n12 | 3 | -14 | 1 | -4 | -7
Cc1ccc(C2CC(=O)NC(SCc3ccccc3)=C2C#N)cc1 (stereo not drawn) | 11 | 9 | 0.9 | 8 | 61*
CCN(CC)S(=O)(=O)c1cc(Cl)ccc1OC | 2 | 1 | 1.1 | -12 | 0
O=C(O)C1CCCCC1C(=O)Nc1ccc(F)cc1F (stereo not drawn) | 4 | 97* | 1 | 2 | -6
CCN(CC)CCNC(=O)C(=O)NCC1OCCN1C(=O)c1ccc2c(c1)OCO2 (stereo not drawn) | 6 | -1 | 1 | -4 | 54*
Cc1cc2ccccn2c1C(=O)c1ccc([N+](=O)[O-])o1 | 1 | 24 | 0.9 | 8 | 99*
O=C(Nc1cccc(N2CCCC2)c1)c1cccs1 | 3 | 10 | 0.8 | 16 | 86*
CSc1ccc(/C=N/NC(=O)COc2ccc(Br)cc2Cl)cc1 | -15 | -15 | 1.1 | -5 | -10
CCCCOc1ccc(C(=O)N/N=C/c2cn[nH]c2-c2ccc(OC)c(OC)c2)cc1 | 4 | -6 | 0.8 | 23 | 7
CCn1nc([N+](=O)[O-])c(C(C#N)c2nc3ccccc3n2C)c(Cl)c1=O (stereo not drawn) | 0 | -16 | 0.8 | 20 | 1
Cc1ccc(/C=N/NC(=O)CN(Cc2ccccc2)S(=O)(=O)c2ccc3c(c2)OCCO3)cc1 | -20 | 8 | 0.9 | 15 | 95*
CN(CCCCCCCCC(=O)/C=N/O)Cc1ccccc1 | 3 | -14 | 0.9 | 13 | 87*
O=C(COC(=O)c1ccc([N+](=O)[O-])s1)NCc1ccccc1 | -5 | 20 | 0.9 | 14 | 12
CCN(CC#CCC1(O)c2ccccc2-c2ccccc21)C(C)C | 16 | 0 | 0.9 | 12 | -5
S=c1[nH]c(-c2ccccc2)cn1/N=C/c1ccc(Br)cc1 | -6 | 43 | 0.8 | 23 | -13
COc1cccc(/C=N/NC(=O)c2cc3c(OC)cccc3[nH]2)c1O | 14 | 6 | 0.9 | 6 | 95*
SMILES | G6PDH counter | WT yeast gro inh | Diaphorase act | Diaph inh CS | L major viab
COC(=O)CNC(c1ccccc1)c1cc(C)ccc1NC(=O)CNC(=O)OCc1ccccc1 (stereo not drawn) | 15 | 5 | 0.9 | 12 | 5
CCN(CC)S(=O)(=O)c1ccc2c(c1)nc(CCC(=O)Nc1ccccc1Cc1ccccc1)n2CC | 0 | -1 | 0.8 | 18 | 86*
CCC(C)n1c(NC(=O)c2ccccc2)c(C#N)c2nc3ccccc3nc21 (stereo not drawn) | 47 | x | 0.9 | 11 | 49
Clc1ccc2nc(C3CCN(Cc4nnnn4C4CCCCC4)CC3)[nH]c2c1 | 3 | -15 | 0.9 | 8 | 19
Cc1ccc(C(=O)NCCSCc2ccc(Cl)cc2Cl)cc1[N+](=O)[O-] | -2 | 38 | 0.9 | 10 | 0
O=C(NNC(=O)c1ccc([N+](=O)[O-])cc1Cl)c1ccncc1 | -6 | 2 | 0.9 | 6 | 84*
